Each structure is given as a SMILES string. pIC50: −log10 of the molar value.

The pIC50 is the IC50 on a negative log10 scale, so that one unit is a factor of ten.

Assay [1] deals with HL-60. Kind of assay: Selectivity ratio of IC50 for human HL60/MX2 cells to IC50 for human HL60 cells. It is filed as functional. Put shortly:
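Ratio of IC50 in HL60/MX2 over HL60, both from the 48 h CellTiter-Blue growth-inhibition assay. IC50s are means of at least three biological repeats. Two-tailed Student t test between the two cell lines.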

Assay [2] is described as follows: Cytotoxicity against human HL60/MX2 cells assessed as cell growth inhibition after 48 hrs by cell titer blue cell viability assay. It counts as functional, cell-based. As to conditions: HL60/MX2, 48 h. Put shortly:
(§1)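 HL60 or HL60/MX2 cells kept in RPMI 1640 with 10% FBS and 1% penicillin–streptomycin at 37 °C, 5% CO2. Seeded at 1 × 10^4 cells/well and exposed to serial dilutions (1% DMSO final; 1% DMSO medium as control) in triplicate for 48 h. Viability read by CellTiter-Blue. IC50 fitted with a dose–response model; at least three biological repeats on different days; mean ± SD.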
On the technique in general: Resazurin is reduced to fluorescent resorufin, in cell work by metabolically active cells.

Assay [3] in a line: Cytotoxicity against human HL60 cells assessed as cell growth inhibition after 48 hrs by cell titer blue cell viability assay. It is filed as functional, cell-based. The following applies: HL-60, 48 h. Put shortly:
as §1

With `C#CCOC(=O)CC1C(C(=O)OCC#C)=C(N)Oc2ccc(-c3cc(OC)cc(OC)c3)cc21` (configuration not stated), the “Ratio IC50” value in assay [1] turned out to be 0.74. Moreover, the pIC50 is 6.07 in assay [2] and 5.94 in assay [3].

On to `C#CCOC(=O)CC1C(C(=O)OCC#C)=C(N)Oc2ccc(-c3cccc(N)c3)cc21` (configuration not stated), for which the pIC50 was 6.27 in assay [2] and 5.76 in assay [3].

For `C#CCOC(=O)C1=C(N)Oc2ccc(-c3cc(OC)cc(OC)c3)cc2C1CC(=O)CCC` (configuration not stated), the “Ratio IC50” value in assay [1] turned out to be 0.78. In addition, the pIC50 in assay [2] is 5.27; in assay [3], 5.16.

As to `C#CCOC(=O)C1=C(N)Oc2ccc(-c3cc(OC)cc(OC)c3)cc2C1CC(O)CCC` (configuration not stated), the “Ratio IC50” value in assay [1] came out at 0.77. Also, the pIC50 in assay [2] was 4.45; in assay [3] it was 4.33.

As to `CCCC(=O)CC1C(C(=O)OCC)=C(N)Oc2ccc(-c3cc(OC)cc(OC)c3)cc21` (configuration not stated), the “Ratio IC50” value in assay [1] stood at 0.43. For the same compound, the values for the pIC50 in assay [2] and in assay [3] were 4.93 and 4.56, respectively.

With `C#CCOC(=O)C1=C(N)Oc2ccc(-c3cc(OC)cc(OC)c3)cc2C1CC(=O)c1ccccc1` (configuration not stated), the “Ratio IC50” value in assay [1] is on record as 0.81. Besides, the results for the pIC50 in assay [2] and in assay [3] were 5.23 and 5.14, respectively.

In the case of `CCOC(=O)C1=C(N)Oc2ccc(-c3cc(OC)cc(OC)c3)cc2C1CC(=O)c1ccccc1` (configuration not stated), the “Ratio IC50” value in assay [1] was 0.38. In addition, the pIC50 was 4.39 in assay [2] and 3.96 in assay [3].

For the compound `C#CCOC(=O)CC1C(C(=O)OCC#C)=C(N)Oc2cc3c(cc21)-c1cc(OC)cc(OC)c1CO3` (configuration not stated), the “Ratio IC50” value in assay [1] turned out to be 0.18. Besides, the negative-log IC50 (pIC50) in assay [2] is 5.13; in assay [3] it was 4.38.

For the compound `C#CCOC(=O)CC1C(C(=O)OCC#C)=C(N)Oc2cc(C)c(-c3cccc(N)c3)c(C)c21` (configuration not stated), in assay [1], the “Ratio IC50” value amounted to 1.63. For the same compound, the pIC50 is 4.09 in assay [2] and 4.30 in assay [3].

With `C#CCOC(=O)C1=C(N)Oc2ccc(-c3cc(OC)cc(OC)c3)cc2C1CC(O)c1ccccc1` (configuration not stated), the “Ratio IC50” value in assay [1] is on record as 0.54. Also, the pIC50 in assay [2] was 4.27; in assay [3], 4.00.

As for `CCOC(=O)CC1C(C(=O)OCC)=C(N)Oc2ccc(-c3cc(OC)cc(OC)c3)cc21` (configuration not stated), the “Ratio IC50” value in assay [1] was 0.32. The values for the pIC50 in assay [2] and in assay [3] were 5.77 and 5.27, respectively.

Values taken from ChEMBL document CHEMBL3758100, “4H-Chromene-based anticancer agents towards multi-drug resistant HL60/MX2 human leukemia: SAR at the 4th and 6th positions” (Bioorg Med Chem, 2016).
